Test results taken from ChEMBL document CHEMBL2040806, “Synthesis and biological evaluation of analogs of the marine alkaloids granulatimide and isogranulatimide” (Eur J Med Chem, 2012).
pIC50: −log10 of the molar value. Calls of active or inactive are those of the source. No cut-off for these calls is given here.

System: not listed separately
Assay: Cytotoxicity against human OE21 cells after 72 hrs by MTT assay
Format: functional, cell-based
Settings: OE21, 72 h

| Structure (SMILES) | pIC50 |
| --- | --- |
| Cc1ccc2[nH]c(-c3ccc[nH]3)c(C3CC(=O)NC3=O)c2c1 (configuration not stated) | < 4.00 |
| COc1ccc2[nH]c(-c3ccc[nH]3)c(C3CC(=O)N(C)C3=O)c2c1 (configuration not stated) | 4.38 |
| O=C1CC(c2c(-c3ccc[nH]3)[nH]c3ccccc23)C(=O)N1 (configuration not stated) | 4.17 |
| Cc1ccc2[nH]c(-n3cccn3)cc2c1 | < 4.00 |
| O=C1NC(=O)C(c2c(-n3cccn3)[nH]c3ccccc23)=C1Br | 4.57 |
| Cc1ccc2[nH]c(-n3cccn3)c(C3=C(Br)C(=O)NC3=O)c2c1 | 4.55 |
| COc1ccc2[nH]c3c(c4c(c5ccnn53)C(=O)NC4=O)c2c1 | 4.46 |

System: HCT-116
Assay: Cell cycle arrest in p53 double-mutant human HCT116 cells assessed as mitotic index after 24 hrs by flow cytometric analysis
Format: functional
Set-up: concentration or dose not given beside the values
Settings: not given
How it was run: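 HCT116 p53-/- cells pretreated with etoposide for 1 h, then released into drug-free medium with or without inhibitor for 23 h; nocodazole added to trap cells exiting G2/M. Mitotic cells scored by phospho-histone H3 labeling and DNA content (propidium iodide) by flow cytometry.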

| Structure (SMILES) | Activity |
| --- | --- |
| Cc1ccc2[nH]c(-n3cccn3)c(C3=C(Br)C(=O)NC3=O)c2c1 | 5.5% |

System: MCF7
Assay: Cytotoxicity against human MCF7 cells after 72 hrs by MTT assay
Format: functional, cell-based
Settings: MCF7, 72 h

| Structure (SMILES) | pIC50 |
| --- | --- |
| Cc1ccc2[nH]c(-c3ccc[nH]3)c(C3CC(=O)NC3=O)c2c1 (configuration not stated) | 4.54 |
| COc1ccc2[nH]c(-c3ccc[nH]3)c(C3CC(=O)N(C)C3=O)c2c1 (configuration not stated) | 5.15 |
| O=C1CC(c2c(-c3ccc[nH]3)[nH]c3ccccc23)C(=O)N1 (configuration not stated) | 4.46 |
| Cc1ccc2[nH]c(-n3cccn3)cc2c1 | < 4.00 |
| O=C1NC(=O)C(c2c(-n3cccn3)[nH]c3ccccc23)=C1Br | 4.57 |
| Cc1ccc2[nH]c(-n3cccn3)c(C3=C(Br)C(=O)NC3=O)c2c1 | 4.82 |

Molecular target: Glycogen synthase kinase-3 (Sus scrofa, UniProt B2LUN4+I6LNT8)
Assay: Inhibition of porcine brain GSK3alpha/beta using GS1 as substrate
Settings: not given

| Structure (SMILES) | IC50 |
| --- | --- |
| COc1ccc2[nH]c3c(c4c(c5ccnn53)C(=O)NC4=O)c2c1 | 0.7 µM |

System: PC-3
Assay: Cytotoxicity against human PC3 cells after 72 hrs by MTT assay
Format: functional, cell-based
Settings: PC-3, 72 h

| Structure (SMILES) | pIC50 |
| --- | --- |
| Cc1ccc2[nH]c(-c3ccc[nH]3)c(C3CC(=O)NC3=O)c2c1 (configuration not stated) | 4.96 |
| COc1ccc2[nH]c(-c3ccc[nH]3)c(C3CC(=O)N(C)C3=O)c2c1 (configuration not stated) | 4.43 |
| O=C1CC(c2c(-c3ccc[nH]3)[nH]c3ccccc23)C(=O)N1 (configuration not stated) | 5.05 |
| Cc1ccc2[nH]c(-n3cccn3)cc2c1 | < 4.00 |
| O=C1NC(=O)C(c2c(-n3cccn3)[nH]c3ccccc23)=C1Br | 4.57 |
| Cc1ccc2[nH]c(-n3cccn3)c(C3=C(Br)C(=O)NC3=O)c2c1 | 4.59 |
| COc1ccc2[nH]c3c(c4c(c5ccnn53)C(=O)NC4=O)c2c1 | < 4.00 |

Molecular target: Dual specificity tyrosine-phosphorylation-regulated kinase 1A (Rattus norvegicus, UniProt Q63470)
Assay: Inhibition of GST-fused rat recombinant DYRK1A expressed in Escherichia coli using Woodtide as substrate and [gamma-33P] after 30 mins by scintillation counting
Settings: not given

| Structure (SMILES) | pIC50 |
| --- | --- |
| COc1ccc2[nH]c3c(c4c(c5ccnn53)C(=O)NC4=O)c2c1 | < 5.00 |

System: not listed separately
Assay: Inhibition of porcine brain CK1delta/epsilon using CKS peptide as substrate
Set-up: species or system Sus scrofa
Settings: not given

| Structure (SMILES) | pIC50 |
| --- | --- |
| COc1ccc2[nH]c3c(c4c(c5ccnn53)C(=O)NC4=O)c2c1 | < 5.00 |

System: not listed separately
Assay: Cytotoxicity against human Hs683 cells after 72 hrs by MTT assay
Format: functional, cell-based
Settings: Hs 683, 72 h

| Structure (SMILES) | pIC50 |
| --- | --- |
| Cc1ccc2[nH]c(-c3ccc[nH]3)c(C3CC(=O)NC3=O)c2c1 (configuration not stated) | 5.10 |
| COc1ccc2[nH]c(-c3ccc[nH]3)c(C3CC(=O)N(C)C3=O)c2c1 (configuration not stated) | 4.55 |
| O=C1CC(c2c(-c3ccc[nH]3)[nH]c3ccccc23)C(=O)N1 (configuration not stated) | 4.60 |
| Cc1ccc2[nH]c(-n3cccn3)cc2c1 | < 4.00 |
| O=C1NC(=O)C(c2c(-n3cccn3)[nH]c3ccccc23)=C1Br | 4.54 |
| Cc1ccc2[nH]c(-n3cccn3)c(C3=C(Br)C(=O)NC3=O)c2c1 | 4.54 |
| COc1ccc2[nH]c3c(c4c(c5ccnn53)C(=O)NC4=O)c2c1 | 4.66 |

System: B16-F10
Assay: Cytotoxicity against mouse B16F10 cells after 72 hrs by MTT assay
Format: functional, cell-based
Settings: B16-F10, 72 h

| Structure (SMILES) | pIC50 |
| --- | --- |
| Cc1ccc2[nH]c(-c3ccc[nH]3)c(C3CC(=O)NC3=O)c2c1 (configuration not stated) | 6.30 |
| COc1ccc2[nH]c(-c3ccc[nH]3)c(C3CC(=O)N(C)C3=O)c2c1 (configuration not stated) | 5.22 |
| O=C1CC(c2c(-c3ccc[nH]3)[nH]c3ccccc23)C(=O)N1 (configuration not stated) | 5.70 |
| Cc1ccc2[nH]c(-n3cccn3)cc2c1 | < 4.00 |
| O=C1NC(=O)C(c2c(-n3cccn3)[nH]c3ccccc23)=C1Br | 4.89 |
| Cc1ccc2[nH]c(-n3cccn3)c(C3=C(Br)C(=O)NC3=O)c2c1 | 5.10 |

System: A549
Assay: Cytostatic activity against human A549 cells after 72 hrs by quantitative videomicroscopic analysis
Format: functional, cell-based
Settings: not given

| Structure (SMILES) | Activity |
| --- | --- |
| COc1ccc2[nH]c(-c3ccc[nH]3)c(C3CC(=O)N(C)C3=O)c2c1 (configuration not stated) | Active |
| O=C1CC(c2c(-c3ccc[nH]3)[nH]c3ccccc23)C(=O)N1 (configuration not stated) | Active |

System: A549
Assay: Cytotoxicity against human A549 cells after 72 hrs by MTT assay
Format: functional, cell-based
Settings: A549, 72 h

| Structure (SMILES) | pIC50 |
| --- | --- |
| Cc1ccc2[nH]c(-c3ccc[nH]3)c(C3CC(=O)NC3=O)c2c1 (configuration not stated) | 4.70 |
| COc1ccc2[nH]c(-c3ccc[nH]3)c(C3CC(=O)N(C)C3=O)c2c1 (configuration not stated) | 5.15 |
| O=C1CC(c2c(-c3ccc[nH]3)[nH]c3ccccc23)C(=O)N1 (configuration not stated) | 5.10 |
| Cc1ccc2[nH]c(-n3cccn3)cc2c1 | < 4.00 |
| O=C1NC(=O)C(c2c(-n3cccn3)[nH]c3ccccc23)=C1Br | 4.60 |
| Cc1ccc2[nH]c(-n3cccn3)c(C3=C(Br)C(=O)NC3=O)c2c1 | 4.54 |
| COc1ccc2[nH]c3c(c4c(c5ccnn53)C(=O)NC4=O)c2c1 | 5.10 |

System: LoVo
Assay: Cytotoxicity against human LoVo cells after 72 hrs by MTT assay
Format: functional, cell-based
Settings: not given

| Structure (SMILES) | pIC50 |
| --- | --- |
| Cc1ccc2[nH]c(-c3ccc[nH]3)c(C3CC(=O)NC3=O)c2c1 (configuration not stated) | 5.40 |
| COc1ccc2[nH]c(-c3ccc[nH]3)c(C3CC(=O)N(C)C3=O)c2c1 (configuration not stated) | 4.60 |
| O=C1CC(c2c(-c3ccc[nH]3)[nH]c3ccccc23)C(=O)N1 (configuration not stated) | 5.10 |
| Cc1ccc2[nH]c(-n3cccn3)cc2c1 | 4.06 |
| O=C1NC(=O)C(c2c(-n3cccn3)[nH]c3ccccc23)=C1Br | 4.62 |
| Cc1ccc2[nH]c(-n3cccn3)c(C3=C(Br)C(=O)NC3=O)c2c1 | 4.57 |
| COc1ccc2[nH]c3c(c4c(c5ccnn53)C(=O)NC4=O)c2c1 | 4.47 |

Molecular target: Dual specificity protein kinase CLK1 (Mus musculus, UniProt P22518)
Assay: Inhibition of GST-fused mouse recombinant CLK1 expressed in Escherichia coli using RS peptide as substrate
Settings: not given
How it was run: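 Blanks subtracted, activity as % of uninhibited maximum, DMSO dilution controls, IC50 from dose-response curves.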

Chain of Dual specificity protein kinase CLK1 (P22518 whole entry, the tested form may be a part): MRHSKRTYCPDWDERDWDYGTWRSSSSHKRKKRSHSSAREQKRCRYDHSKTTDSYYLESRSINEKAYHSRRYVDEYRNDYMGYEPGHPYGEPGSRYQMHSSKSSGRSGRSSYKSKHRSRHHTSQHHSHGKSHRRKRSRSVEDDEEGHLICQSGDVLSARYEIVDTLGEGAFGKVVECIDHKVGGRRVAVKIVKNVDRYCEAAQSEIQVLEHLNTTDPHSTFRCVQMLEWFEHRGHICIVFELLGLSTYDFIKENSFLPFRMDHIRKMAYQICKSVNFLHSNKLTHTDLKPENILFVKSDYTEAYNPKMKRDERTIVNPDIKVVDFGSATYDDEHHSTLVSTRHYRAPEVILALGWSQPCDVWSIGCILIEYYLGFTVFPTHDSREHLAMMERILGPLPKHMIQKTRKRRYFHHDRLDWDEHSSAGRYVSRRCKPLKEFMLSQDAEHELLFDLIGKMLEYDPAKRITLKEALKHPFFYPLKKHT

| Structure (SMILES) | pIC50 |
| --- | --- |
| COc1ccc2[nH]c3c(c4c(c5ccnn53)C(=O)NC4=O)c2c1 | < 5.00 |

Molecular target: Cyclin-dependent kinase 5/CDK5 activator 1 (Homo sapiens, UniProt Q00535)
Assay: Inhibition of human recombinant CDK5/p25
Format: protein-complex assay
Settings: not given
How it was run: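 Human recombinant CDK5/p25 assayed in triplicate in buffer C with 1 mg/ml histone H1 at 30 °C, 15 µM ATP final. Activity as % of uninhibited control after blank subtraction; IC50 from dose-response curves.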

Chain of Cyclin-dependent kinase 5/CDK5 activator 1 (Q00535 whole entry): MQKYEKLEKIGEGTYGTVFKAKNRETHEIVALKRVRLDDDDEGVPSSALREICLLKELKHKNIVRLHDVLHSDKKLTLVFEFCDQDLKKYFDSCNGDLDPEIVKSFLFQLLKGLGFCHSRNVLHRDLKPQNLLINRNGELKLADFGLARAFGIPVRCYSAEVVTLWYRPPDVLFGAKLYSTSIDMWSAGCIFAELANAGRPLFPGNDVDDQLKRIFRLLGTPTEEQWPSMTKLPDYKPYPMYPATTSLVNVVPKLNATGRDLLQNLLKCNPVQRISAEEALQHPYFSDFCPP
Chain of Cyclin-dependent kinase 5/CDK5 activator 1 (Q15078 whole entry, further chain): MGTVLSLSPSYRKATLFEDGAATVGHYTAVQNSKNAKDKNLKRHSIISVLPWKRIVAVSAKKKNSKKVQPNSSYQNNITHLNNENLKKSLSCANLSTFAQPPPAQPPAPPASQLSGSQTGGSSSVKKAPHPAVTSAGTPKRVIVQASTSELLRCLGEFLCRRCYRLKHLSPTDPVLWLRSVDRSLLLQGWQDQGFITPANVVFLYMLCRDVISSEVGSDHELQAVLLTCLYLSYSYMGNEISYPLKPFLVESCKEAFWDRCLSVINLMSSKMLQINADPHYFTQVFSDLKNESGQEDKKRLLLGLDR

| Structure (SMILES) | pIC50 |
| --- | --- |
| COc1ccc2[nH]c3c(c4c(c5ccnn53)C(=O)NC4=O)c2c1 | < 5.00 |

System: not listed separately
Assay: Cytotoxicity against p53-mutant human U373 cells after 72 hrs by MTT assay
Format: functional, cell-based, U-373MG ATCC
Settings: U373 MG

| Structure (SMILES) | pIC50 |
| --- | --- |
| Cc1ccc2[nH]c(-c3ccc[nH]3)c(C3CC(=O)NC3=O)c2c1 (configuration not stated) | 5.30 |
| COc1ccc2[nH]c(-c3ccc[nH]3)c(C3CC(=O)N(C)C3=O)c2c1 (configuration not stated) | 5.00 |
| O=C1CC(c2c(-c3ccc[nH]3)[nH]c3ccccc23)C(=O)N1 (configuration not stated) | 5.40 |
| Cc1ccc2[nH]c(-n3cccn3)cc2c1 | < 4.00 |
| O=C1NC(=O)C(c2c(-n3cccn3)[nH]c3ccccc23)=C1Br | 4.57 |
| Cc1ccc2[nH]c(-n3cccn3)c(C3=C(Br)C(=O)NC3=O)c2c1 | 4.57 |
| COc1ccc2[nH]c3c(c4c(c5ccnn53)C(=O)NC4=O)c2c1 | < 4.00 |
